Data taken from ChEMBL document CHEMBL2093137, “WHO-TDR NTD Screening”.
Values after ≈ are worked out from the molar mass of the structure shown.

Assays:
Trypanosoma cruzi = experiment: WHO-TDR: Chagas disease; assay type: functional, organism-based, Homo sapiens; details: MRC5
How it was run: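 Whole-organism screen of a 10,000-compound diverse library from Life Chemicals, filtered for drug-likeness and reactive groups, against intracellular amastigotes of Trypanosoma cruzi Tulahuen CL2 beta-galactosidase strain grown in MRC-5SV2 human lung fibroblast host cells. The assay followed previously published standard procedures, with a reference drug as positive control. Antiparasitic potency is reported as IC50.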

Schistosoma mansoni = experiment: WHO-TDR: Schistosomiasis; assay type: functional; design: concentration or dose not given beside the values
How it was run: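 In this whole-organism assay, larval and/or adult worms of Schistosoma mansoni (Puerto Rican strain) were exposed to compounds from a diverse Life Chemicals library of 10,000 members. A reference drug served as positive control. Activity is stated as percent inhibition and IC50.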

[1] = WHO-TDR: Cytotoxicity; assay type: toxicity, cell-based; details: human, MRC5 cells
Brugia malayi = experiment: WHO-TDR: Lymphatic Filariasis; assay type: functional; design: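 tested at 10 µM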
How it was run: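 In a whole-organism assay, Brugia malayi microfilariae were screened against a diverse Life Chemicals library that had been filtered for drug-likeness and reactive groups. That library comprised 10,000 compounds. Activity is expressed as percent inhibition and as IC50.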

Plasmodium falciparum K1 = experiment: WHO-TDR: Malaria; assay type: functional, organism-based, Homo sapiens; details: Erythrocyte
How it was run: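 Previously published standard procedures, including a reference drug as positive control, were used to screen whole Plasmodium falciparum K1 parasites inside human red blood cells. IC50 is the measure of antiplasmodial potency. The compounds were a 10,000-member diverse Life Chemicals library.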

Leishmania infantum = experiment: WHO-TDR: Leishmaniasis; assay type: functional, organism-based, Mus musculus; details: Macrophage
How it was run: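 Intracellular amastigotes of Leishmania infantum MHOM/MA(BE)/67, hosted in murine peritoneal macrophages, were exposed to compounds from a 10,000-member diverse library supplied by Life Chemicals. The library had been filtered for drug-likeness and reactive groups. The reported IC50 expresses antiparasitic potency.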

[2] = tested on: Trypanosoma brucei brucei; experiment: WHO-TDR: Human African Trypanosomiasis (HAT); assay type: functional, organism-based; details: Squib-427
How it was run: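 In this whole-organism screen, the target was the bloodstream form of Trypanosoma brucei, strain Squib 427. A diverse set of 10,000 compounds from Life Chemicals, previously filtered for drug-likeness and reactive groups, was assayed by standard published procedures using reference drugs as positive controls. Each value is an IC50 for antiparasitic potency.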

Onchocerca ochengi = experiment: WHO-TDR: Onchocerciasis; assay type: functional; design: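 at 12.5 µM on microfilariae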
How it was run: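 Microfilariae of Onchocerca ochengi or Onchocerca lienalis, animal pathogens standing in for the human parasite, were exposed to compounds in a whole-organism screen. The compounds came from a 10,000-compound diverse Life Chemicals library filtered for drug-likeness and reactive groups. Results are expressed as percent inhibition and IC50.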

IC50 (Plasmodium falciparum K1) [µg/mL] | IC50 (Leishmania infantum) [µg/mL] | IC50 [2] [µg/mL] | Structure (SMILES) | IC50 (Trypanosoma cruzi) [µg/mL] | % Inhibition (Schistosoma mansoni) [%] | IC50 [1] [µg/mL] | % Inhibition (Brugia malayi) [%] | % Inhibition (Onchocerca ochengi) [%]
> 10.2 | > 10.2 | > 10.2 | COc1cccc2sc(Nc3nc(-c4ccncc4)cs3)nc12 | 0.132 (≈ 0.388 µM) | 0 | 4.5 (≈ 13.2 µM) | 25 | 
3.97 (≈ 10 µM) | 0.385 (≈ 0.971 µM) | 0.385 (≈ 0.971 µM) | Cc1nc2c(ccc3nc(Nc4nc5ccc(C(C)C)cc5s4)sc32)s1 | 4.11 (≈ 10.4 µM) | 0 | 3.59 (≈ 9.04 µM) | 25 | 
> 10.7 | > 10.7 | 0.422 (≈ 1.18 µM) | Cc1c(C(=O)N2CCC(C)CC2)sc2nc(-c3ccc(F)cc3)cn12 | > 10.7 | 0 | > 10.7 | 0 | 
> 11.1 | > 11.1 | 3.37 (≈ 9.14 µM) | Cc1cc2cc(CNC(=O)CC(c3ccccc3)c3ccccc3)ccc2[nH]1 | 0.391 (≈ 1.06 µM) | 0 | > 11.1 | 0 | 
4.49 (≈ 13.9 µM) | > 9.67 | 0.163 (≈ 0.506 µM) | CCOc1ccccc1C(=O)NCc1ccc2c(c1)cc(C)n2C | 0.057 (≈ 0.177 µM) | 0 | 4.26 (≈ 13.2 µM) | 0 | 
> 8.89 | > 8.89 | > 8.89 | Cc1cc2cc(CNC(=O)c3ccccc3F)ccc2n1C | 0.181 (≈ 0.609 µM) | 0 | > 8.89 | 0 | 
> 10.7 | > 10.7 | 3.39 (≈ 9.49 µM) | Cc1cc2cc(CNC(=O)c3ccccc3Br)ccc2n1C | 0.487 (≈ 1.36 µM) | 0 | > 10.7 | 0 | 
> 10.5 | > 10.5 | > 10.5 | CCC(Sc1ccc(NC(=O)c2cccc(F)c2)nn1)C(=O)OC (stereo not given) | > 10.5 |  | 9.15 (≈ 26.2 µM) | 0 | 100
5.28 (≈ 18.4 µM) | > 8.59 | > 8.59 | CC(=O)NCCNc1ccc(Nc2cc(C)ccn2)nn1 | > 8.59 |  | 6.36 (≈ 22.2 µM) | 0 | 100
4.71 (≈ 10.7 µM) | > 13.2 | 4.31 (≈ 9.83 µM) | O=S(=O)(NCCNc1ccc(Nc2ccccn2)nn1)c1ccccc1C(F)(F)F | > 13.2 |  | 5.08 (≈ 11.6 µM) | 25 | 100
1.69 (≈ 3.91 µM) | 0.42 (≈ 0.971 µM) | 11.9 (≈ 27.5 µM) | CCCCOc1ccc(C(=O)N2CCN(c3ccc(Nc4cccnc4)nn3)CC2)cc1 | 3.45 (≈ 7.98 µM) |  | > 13 | 0 | 100
> 13.2 | 4.28 (≈ 9.71 µM) | > 13.2 | COc1ccc(C)cc1S(=O)(=O)N1CCN(c2ccc(Nc3cccnc3)nn2)CC1 | 3.89 (≈ 8.83 µM) |  | 10.3 (≈ 23.4 µM) | 0 | 100
3.68 (≈ 8.84 µM) | 4.04 (≈ 9.71 µM) | 4 (≈ 9.6 µM) | CC(C)(C)c1ccc(C(=O)N2CCN(c3ccc(Nc4ccncc4)nn3)CC2)cc1 | 4.1 (≈ 9.85 µM) |  | 3.49 (≈ 8.39 µM) | 0 | 100
> 11.9 | 0.385 (≈ 0.971 µM) | > 11.9 | O=S(=O)(c1ccccc1)N1CCN(c2ccc(Nc3ccncc3)nn2)CC1 | > 11.9 |  | > 11.9 | 0 | 0
0.473 (≈ 1.08 µM) | 4.26 (≈ 9.71 µM) | 3.61 (≈ 8.23 µM) | Cc1cc(C)c(S(=O)(=O)N2CCN(c3ccc(Nc4ccncc4)nn3)CC2)cc1C | 0.782 (≈ 1.78 µM) |  | 1.94 (≈ 4.43 µM) | 0 | 0
5.77 (≈ 13.4 µM) | > 12.9 | 4.24 (≈ 9.83 µM) | O=S(=O)(c1cccc(Cl)c1)N1CCN(c2ccc(Nc3ccncc3)nn2)CC1 | 3.98 (≈ 9.24 µM) |  | 12.9 (≈ 30 µM) | 0 | 100
> 8.05 | 0.261 (≈ 0.973 µM) | > 8.05 | COc1cc(NCCNC(=O)C(C)C)nc(OC)n1 | > 8.05 |  | > 8.05 | 0 | 0
> 12 | > 12 | > 12 | CCCCOc1ccc(C(=O)N2CCN(c3cc(OC)nc(OC)n3)CC2)cc1 | > 12 |  | > 12 | 0 | 100

IC50 (Plasmodium falciparum K1) [µg/mL] | IC50 (Leishmania infantum) [µg/mL] | IC50 [2] [µg/mL] | Structure (SMILES) | IC50 (Trypanosoma cruzi) [µg/mL] | % Inhibition (Schistosoma mansoni) [%] | IC50 [1] [µg/mL] | % Inhibition (Brugia malayi) [%] | % Inhibition (Onchocerca ochengi) [%]
> 11.3 | > 11.3 | > 11.3 | COc1cc(N2CCN(C(=O)Nc3cccc(Cl)c3)CC2)nc(OC)n1 | > 11.3 |  | > 11.3 | 0 | 100
> 12.5 | > 12.5 | > 12.5 | Cc1nc2sc(C)c(C)n2c(=O)c1NC(=O)CC(c1ccccc1)c1ccccc1 | > 12.5 |  | > 12.5 | 0 | 100
> 10.8 | 0.348 (≈ 0.971 µM) | > 10.8 | CCOc1ncccc1C(=O)Nc1c(C)nc2sc(C)c(C)n2c1=O | > 10.8 |  | > 10.8 | 0 | 0
> 11.8 | 0.383 (≈ 0.971 µM) | > 11.8 | Cc1cc(=O)n2c(-c3cccc(NC(=O)Nc4ccc(F)cc4)c3)csc2n1 | > 11.8 |  | > 11.8 | 0 | 0
> 12.2 | 0.395 (≈ 0.972 µM) | 4.04 (≈ 9.95 µM) | COc1ccc(NC(=O)Nc2cccc(-c3csc4nc(C)cc(=O)n34)c2)cc1 | > 12.2 |  | > 12.2 | 0 | 0
> 11.9 | > 11.9 | 4.05 (≈ 10.2 µM) | Cc1nc2scc(-c3cccc(NC(=O)NC4CCCCC4)c3)n2c(=O)c1C | 3.54 (≈ 8.93 µM) |  | > 11.9 | 0 | 100
> 10.5 | > 10.5 | > 10.5 | Cc1nc2scc(-c3cccc(NS(C)(=O)=O)c3)n2c(=O)c1C | > 10.5 |  | > 10.5 | 0 | 100
> 12.9 | 0.418 (≈ 0.971 µM) | > 12.9 | Cc1noc(C)c1S(=O)(=O)Nc1cccc(-c2csc3nc(C)c(C)c(=O)n23)c1 | > 12.9 |  | > 12.9 | 0 | 0
> 8.68 | > 8.68 | > 8.68 | COc1ccc(CC(=O)Nc2ccc(SC)nn2)cc1 | > 8.68 |  | > 8.68 | 0 | 100
> 12.1 | > 12.1 | > 12.1 | COc1ccc(C(=O)Nc2ccc(SCC(=O)N3CCCC3)nn2)c(OC)c1 | > 12.1 |  | > 12.1 | 0 | 100
> 12.3 | > 12.3 | > 12.3 | O=C(CCc1csc(NC(=O)c2ccco2)n1)NCCc1c[nH]c2ccccc12 | 5.75 (≈ 14.1 µM) |  | 3.18 (≈ 7.78 µM) | 0 | 100
> 12.4 | > 12.4 | > 12.4 | COc1ccccc1CNC(=O)CCc1csc(NC(=O)c2ccc(F)cc2)n1 | > 12.4 |  | > 12.4 | 0 | 100
> 12.5 | 5.26 (≈ 12.7 µM) | 4.19 (≈ 10.1 µM) | COc1ccccc1CCNC(=O)CCc1csc(NC(=O)c2cccs2)n1 | 3.8 (≈ 9.15 µM) |  | 5.79 (≈ 13.9 µM) | 0 | 100
> 12.1 | 12.1 (≈ 30 µM) | 4.15 (≈ 10.3 µM) | CSc1ccccc1NC(=O)CCc1csc(NC(=O)c2cccs2)n1 | 5.38 (≈ 13.3 µM) |  | > 12.1 | 0 | 100
> 12.4 | 4.03 (≈ 9.71 µM) | > 12.4 | O=C(CCc1csc(NC(=O)c2cccs2)n1)Nc1nc2ccccc2s1 | > 12.4 |  | > 12.4 | 0 | 100
> 11.3 | > 11.3 | > 11.3 | O=C(CCc1csc(NC(=O)c2ccco2)n1)Nc1ccc(Cl)cc1 | 3.67 (≈ 9.77 µM) |  | > 11.3 | 0 | 100
> 12.4 | 0.843 (≈ 2.04 µM) | > 12.4 | Cc1cccc2sc(NC(=O)CCc3csc(NC(=O)c4ccco4)n3)nc12 | > 12.4 |  | > 12.4 | 0 | 100
